Bioassay records from PubChem.
An excerpt weighted towards active compounds, which were near 5.9% of everything screened.
Pf Dd2 growth: P. falciparum Dd2 growth inhibitors, primary screen, SYBR Green fluorescence, single dose replicates; 72 h; stronger effect = lower value; activity change, % at 10 µM; 94,000 compounds, 2.3% hits; AID 1159554, 2015; in the data active = activity change below about -80%; inconclusive = no clear call, values can overlap the other calls
GASC1 inh: inhibitors of GASC-1 (KDM4C) histone demethylase, primary screen, biochemical, single concentration HTS; AID 720574, 2013; inhibition, % at 12.5 µM; Lysine-specific demethylase 4C (Homo sapiens), Q9H3R0; 96,000 compounds, 0.15% hits; GST-KDM4C 2-372, H3K9me3 peptide, LANCE TR-FRET;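 active = mean replicate inhibition above about 25%, with at least 55% of replicates also reaching it, limit read from the data, passing the limit was not always enough; inconclusive = only one of those two conditions met; inactive = neither condition met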
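Test system – GST-tagged GASC-1 (JMJD2C) catalytic fragment, aa 2-372 · Medium – HEPES buffer, pH 7.5, plus ascorbate · Reagent – H3K9me3 peptide with Fe(II)/2OG · Compound – one test concentration per compound · Timing – 30 min reaction, 60 min detection, RT · Technique – TR-FRET with Eu antibody and ULight streptavidin, EDTA stop · Read-out basis – inhibition from TR-FRET ratio decrease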
T cruzi growth-1: T. cruzi intracellular proliferation inhibitors, primary screen, cell-based, beta-gal Tulahuen parasites, NIH3T3 host, luminescence | 77,000 compounds, 5.9% hits | AID 624255, 2012 | inhibition, % at 8.34 µM | T. cruzi beta-gal in NIH3T3, GalScreen luminescence, 90 h;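 active = mean inhibition above about 93%, with at least 55% of replicates each passing it, limit read from the data, passing the limit was not always enough; inconclusive = only one of those two conditions holds; inactive = neither condition holds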
IDH1 R132H inh: inhibitors of IDH1 R132H reductase, primary screen, biochemical, plate reader, single point. diaphorase/resazurin fluorescence, 60 min. inhibition, % at 10 µM. AID 624101, 2012. Isocitrate dehydrogenase [NADP] cytoplasmic (Homo sapiens), O75874. 70,000 compounds, 0.18% hits; in the data active = inhibition above about 34%; inconclusive = no clear call, values can overlap the other calls; inactive = below about 11%;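 note: 0% = DMSO and 100% = no enzyme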
Target sequence (O75874 whole entry R132H): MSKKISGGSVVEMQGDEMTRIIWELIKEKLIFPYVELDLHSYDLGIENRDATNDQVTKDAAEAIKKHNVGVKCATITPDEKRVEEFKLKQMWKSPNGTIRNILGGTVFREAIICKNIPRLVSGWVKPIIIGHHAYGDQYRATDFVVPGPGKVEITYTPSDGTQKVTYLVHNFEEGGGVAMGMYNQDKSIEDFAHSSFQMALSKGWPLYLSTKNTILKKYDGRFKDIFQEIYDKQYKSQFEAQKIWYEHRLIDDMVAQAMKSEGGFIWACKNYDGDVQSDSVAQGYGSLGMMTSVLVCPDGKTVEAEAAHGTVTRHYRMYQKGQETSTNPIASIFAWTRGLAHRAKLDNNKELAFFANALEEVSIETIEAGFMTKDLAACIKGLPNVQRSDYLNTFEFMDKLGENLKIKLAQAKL
T cruzi growth-2: T. cruzi intracellular proliferation inhibitors, confirmation, cell-based, NIH3T3 host, beta-gal parasite, luminescence, cherry-pick | T. cruzi beta-gal in NIH3T3, GalScreen luminescence, 90 h | inhibition, % at 8.35 µM | shares compounds with T cruzi growth-1 | 5,600 compounds, 72% hits;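 active = mean replicate inhibition above about 95% and at least 55% of replicates individually reaching it, limit read from the data; inconclusive = only one of the two criteria is met; inactive = neither criterion is met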
T cruzi growth-3: inhibitors of intracellular T. cruzi replication, confirmation, NIH3T3 host cells, beta-gal parasites, cherry-pick, set 2; shares compounds with T cruzi growth-1; T. cruzi beta-gal in NIH3T3, GalScreen luminescence, 90 h; inhibition, % at 2.09 µM; 5,600 compounds, 21% hits;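 active = mean inhibition above about 95%, with at least 55% of replicates also reaching it, limit read from the data; inconclusive = meets just one of the two conditions; inactive = meets neither condition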;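 note: plate controls were neutral control median for no effect and positive control median for full effect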
3T3 cytotox: cytotoxicity in mouse NIH/3T3 fibroblasts, confirmation, cytotoxicity control for T. cruzi proliferation inhibitor project, cell-based, cherry-pick, single point. shares compounds with T cruzi growth-1. NIH/3T3 viability, CellTiter-Glo ATP luminescence, 90 h. cytotoxicity (signal decrease), % at 8.35 µM. 5,600 compounds, 14% hits;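 active = mean signal decrease across replicates above about 35% based on untreated-well scatter, with enough replicates individually passing, limit read from the data; inconclusive = no rule stated though some were filed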;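 note: 0% = median of neutral control wells and 100% = median of positive control wells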
NIH3T3 tox 2: NIH/3T3 fibroblast cytotoxicity, confirmation, cytotoxicity control, cell-based, cherry-pick, single point, set 2. NIH/3T3 viability, CellTiter-Glo ATP luminescence, 90 h. inhibition, % at 24.9 µM. 5,600 compounds, 56% hits. shares compounds with T cruzi growth-1;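 active = mean loss of cell viability signal at or above a set limit, and enough replicates individually reaching it; inconclusive = meets only the mean limit or only the replicate share; inactive = meets neither condition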;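 note: 0% = median of neutral control wells and 100% = median of positive control wells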
* hit, by the source's call.

COc1ccc(S(=O)(=O)N(C)C[C@@H]2Oc3cc(C4=CCCC4)ccc3S(=O)(=O)N([C@@H](C)CO)C[C@@H]2C)cc1 was read as Pf Dd2 growth -61, GASC1 inh 1, T cruzi growth-1 109*, IDH1 R132H inh -1, T cruzi growth-2 104*, T cruzi growth-3 88, 3T3 cytotox 27 and NIH3T3 tox 2 39*.
Screening C[C@H]1CN([C@@H](C)CO)S(=O)(=O)c2ccc(C3=CCCC3)cc2O[C@@H]1CN(C)Cc1ccncc1 returned Pf Dd2 growth -23, GASC1 inh 0, T cruzi growth-1 117*, T cruzi growth-2 98*, T cruzi growth-3 inconclusive, 3T3 cytotox 45* and NIH3T3 tox 2 97*.
Screening CN(C)C(=O)c1cccc(-c2ccc3c(c2)[C@@H]2[C@@H](CCN2C(=O)C2CCOCC2)[C@@H](CO)N3)c1 returned Pf Dd2 growth 4, GASC1 inh 1 and T cruzi growth-1 94.
Cc1ccccc1S(=O)(=O)N1[C@H](C#N)[C@H](c2ccc(-c3ccccc3)cc2)[C@H]1CO was read as Pf Dd2 growth -13, GASC1 inh -1, T cruzi growth-1 103*, T cruzi growth-2 98*, T cruzi growth-3 66, 3T3 cytotox 41* and NIH3T3 tox 2 47*.
For C[C@@H]1CN([C@@H](C)CO)S(=O)(=O)c2ccc(/C=C/c3ccccc3)cc2O[C@@H]1CN(C)Cc1ccccc1 the results were Pf Dd2 growth -7, GASC1 inh -1, T cruzi growth-1 100*, IDH1 R132H inh 0, T cruzi growth-2 97*, T cruzi growth-3 110*, 3T3 cytotox 17 and NIH3T3 tox 2 81*.
Screening Cc1[nH]c2ccccc2c1C(=O)CSc1nnc2ccccn12 returned IDH1 R132H inh 1.
`C[C@@H]1CCCCO[C@@H](CN(C)Cc2ccc(Cl)c(Cl)c2)[C@@H](C)CN([C@@H](C)CO)C(=O)c2cc(NC(=O)Nc3ccc4c(c3)OCO4)ccc2O1` gave Pf Dd2 growth -32, GASC1 inh -2, T cruzi growth-1 98 and IDH1 R132H inh 4.
`CC(C)C#Cc1ccc([C@@H]2[C@H](CO)N3CCCCN(C(=O)NC(C)C)C[C@@H]23)cc1` gave Pf Dd2 growth 18, GASC1 inh 1, T cruzi growth-1 103*, T cruzi growth-2 101*, T cruzi growth-3 89, 3T3 cytotox 12 and NIH3T3 tox 2 85*.
`NC(=O)CSc1nc2sc3c(c2c(=O)n1Cc1ccccc1)CCCC3` gave IDH1 R132H inh 0.
Screening Cc1ccc(-c2ccc3c(c2)O[C@@H](CN(C)C(=O)C2CCCCC2)[C@@H](C)CN([C@H](C)CO)S3(=O)=O)cc1 returned Pf Dd2 growth -68, GASC1 inh -2, T cruzi growth-1 123*, T cruzi growth-2 99*, T cruzi growth-3 93, 3T3 cytotox 13 and NIH3T3 tox 2 106*.
For COc1ccc(-c2ccc3c(c2)O[C@@H](CN(C)C(=O)Nc2ccccc2F)[C@@H](C)CN([C@H](C)CO)S3(=O)=O)cc1 the results were Pf Dd2 growth -86*, GASC1 inh 14, T cruzi growth-1 97*, IDH1 R132H inh 0, T cruzi growth-2 106*, T cruzi growth-3 57, 3T3 cytotox 48* and NIH3T3 tox 2 39*.
